This note sets out measurements from ChEMBL document CHEMBL1157555, “Synthesis and pharmacological evaluation of novel 1,3,8- and 1,3,7,8-substituted xanthines as adenosine receptor antagonists” (Bioorg Med Chem, 2010).

In experiment [1] the target is T1, Adenosine receptor A2b (Homo sapiens, UniProt P29275).
T1 sequence (P29275 whole entry): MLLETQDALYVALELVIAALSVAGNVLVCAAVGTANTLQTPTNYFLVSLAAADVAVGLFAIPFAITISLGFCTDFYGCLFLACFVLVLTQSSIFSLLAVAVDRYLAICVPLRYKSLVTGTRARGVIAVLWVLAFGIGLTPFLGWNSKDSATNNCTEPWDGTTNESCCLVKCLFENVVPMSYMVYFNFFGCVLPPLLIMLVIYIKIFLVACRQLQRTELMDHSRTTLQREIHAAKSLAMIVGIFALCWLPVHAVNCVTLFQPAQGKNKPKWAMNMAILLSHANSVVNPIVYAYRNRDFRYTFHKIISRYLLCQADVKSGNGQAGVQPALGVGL
Briefly: Displacement of [3H]DPCPX from human recombinant adenosine A2B receptor expressed in HEK293 cells by microplate beta scintillation counter. Format: cell-based. The procedure, abridged: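 Membranes from HEK-293 cells expressing human A2B were labelled with 35 nM [3H]DPCPX. Incubation ran 30 min at 25 °C, followed by filtration and beta scintillation counting. IC50 was fitted by non-linear regression and converted to Ki by Cheng–Prusoff. Weak or poorly soluble compounds were given as % inhibition of specific binding at a single concentration. n = 3, each in duplicate.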
In general terms: In a radioligand displacement assay an active substance lowers the binding of a labelled ligand.

Experiment [2] has as its target T2, Adenosine receptor A3 (Homo sapiens) (UniProt P0DMS8).
T2 sequence (whole entry): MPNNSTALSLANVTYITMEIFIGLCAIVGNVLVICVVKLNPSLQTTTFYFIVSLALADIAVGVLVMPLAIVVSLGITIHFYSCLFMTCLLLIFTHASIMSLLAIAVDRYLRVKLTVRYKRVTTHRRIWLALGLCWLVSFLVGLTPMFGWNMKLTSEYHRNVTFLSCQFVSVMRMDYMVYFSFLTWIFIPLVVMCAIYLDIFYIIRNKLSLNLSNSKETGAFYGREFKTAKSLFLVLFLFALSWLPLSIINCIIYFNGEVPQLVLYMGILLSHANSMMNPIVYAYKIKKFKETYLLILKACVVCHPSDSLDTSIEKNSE
Nature of the experiment: Displacement of [3H]NECA from human recombinant adenosine A3 receptor expressed in human HeLa cells at 1 uM by microplate beta scintillation counter. In kind it is cell-based. Put shortly:
(§1)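 HeLa-A3 cell membranes were labelled with 30 nM [3H]NECA. Non-specific binding was defined with (R)-PIA. After 180 min at 25 °C, samples were filtered and counted by beta scintillation. Ki was calculated by Cheng–Prusoff from IC50 obtained by non-linear regression. Weak or poorly soluble compounds were reported as % inhibition of specific binding at a single concentration. Mean of 3 experiments in duplicate.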

The species entered for experiment [3] is Homo sapiens. Nature of the experiment: Selectivity ratio of Ki for human adenosine A1 receptor to Ki for human adenosine A2B receptor. The procedure, abridged:
(§2)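 Ratios of Ki values at each human subtype to Ki at human A2B (HEK-293 membranes, [3H]DPCPX). Each Ki was derived by Cheng–Prusoff from IC50 of radioligand competition binding in membranes of transfected cells. Results are the mean of 3 experiments, each in duplicate.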

Experiment [4] is filed under the species Homo sapiens. Briefly: Selectivity ratio of Ki for human adenosine A2A receptor to Ki for human adenosine A2B receptor. Put shortly:
as §2

Experiment [5] deals with T3, Adenosine receptor A1 (Homo sapiens, UniProt P30542).
T3 sequence (P30542 whole entry): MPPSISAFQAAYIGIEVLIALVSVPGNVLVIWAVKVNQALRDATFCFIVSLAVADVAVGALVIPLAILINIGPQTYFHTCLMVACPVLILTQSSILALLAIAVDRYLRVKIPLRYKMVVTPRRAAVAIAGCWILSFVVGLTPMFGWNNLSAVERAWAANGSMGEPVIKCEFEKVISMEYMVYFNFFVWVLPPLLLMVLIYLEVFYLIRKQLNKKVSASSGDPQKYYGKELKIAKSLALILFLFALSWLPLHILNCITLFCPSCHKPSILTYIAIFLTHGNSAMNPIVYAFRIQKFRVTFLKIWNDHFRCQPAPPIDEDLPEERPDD
Nature of the experiment: Displacement of [3H]DPCPX from human recombinant adenosine A1 receptor expressed in CHO cells by microplate beta scintillation counter. In kind it is cell-based. The procedure, abridged:
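Membranes from CHO cells expressing human A1 were labelled with 2 nM [3H]DPCPX. Non-specific binding was defined with (R)-PIA. Incubation ran 60 min at 25 °C, then samples were filtered and counted by beta scintillation. IC50 came from non-linear regression, and Ki from Cheng–Prusoff. Weak or poorly soluble compounds were reported as % inhibition of specific binding at a single concentration. Mean of 3 experiments, each in duplicate.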

The target of experiment [6] is T4, Adenosine receptor A2a (Homo sapiens, UniProt P29274). Nature of the experiment: Displacement of [3H]ZM241385 from human recombinant adenosine A2A receptor expressed in human HeLa cells by microplate beta scintillation counter. In kind it is cell-based. Put shortly:
(§3)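 Competition used HeLa cell membranes expressing human A2A with [3H]ZM241385. Non-specific binding was set with NECA. Incubation was 30 min at 25 °C, then filtration and beta scintillation counting. IC50 from non-linear regression was converted to Ki (Cheng–Prusoff). Weak or poorly soluble compounds were reported as % inhibition of specific binding at a single concentration. Three experiments, each in duplicate.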

In experiment [7] the target is T4, Adenosine receptor A2a. Briefly: Displacement of [3H]ZM241385 from human recombinant adenosine A2A receptor expressed in human HeLa cells at 1 uM by microplate beta scintillation counter. Format: cell-based. The procedure, abridged: as §3
The target in experiment [8] is T5, Adenosine receptor A3 (Homo sapiens, UniProt P0DMS8).
T5 sequence (P0DMS8 whole entry): T2 sequence (whole entry)
Nature of the experiment: Displacement of [3H]NECA from human recombinant adenosine A3 receptor expressed in human HeLa cells by microplate beta scintillation counter. In kind it is cell-based. The procedure, abridged:
as §1

Experiment [9] is filed under the species Homo sapiens. Briefly: Selectivity ratio of Ki for human adenosine A3 receptor to Ki for human adenosine A2B receptor. The procedure, abridged:
as §2

T4 sequence (P29274 whole entry): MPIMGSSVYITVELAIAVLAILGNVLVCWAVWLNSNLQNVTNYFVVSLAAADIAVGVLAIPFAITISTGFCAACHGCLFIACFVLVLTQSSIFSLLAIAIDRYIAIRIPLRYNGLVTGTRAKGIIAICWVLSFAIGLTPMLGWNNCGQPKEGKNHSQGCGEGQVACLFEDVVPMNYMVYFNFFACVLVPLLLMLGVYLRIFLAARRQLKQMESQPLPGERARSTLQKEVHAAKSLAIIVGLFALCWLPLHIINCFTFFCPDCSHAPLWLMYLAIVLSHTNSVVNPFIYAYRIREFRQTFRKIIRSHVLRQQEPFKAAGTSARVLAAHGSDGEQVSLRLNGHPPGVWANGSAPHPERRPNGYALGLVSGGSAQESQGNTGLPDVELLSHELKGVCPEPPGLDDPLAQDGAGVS

As a reminder, the Ki is a measure of affinity in units of concentration, obtained from inhibition or displacement. With `CCn1c(=O)c2c(nc(Cc3cccs3)n2C)n(Cc2cccs2)c1=O`, the Ki in experiment [1] was 35.5 nM; in experiment [5], 95.5 nM; in experiment [6], 123 nM. Besides, the Activity in experiment [2] amounted to 1%. Besides, the figures for the Ratio Ki in experiment [3] and in experiment [4] were 2.7 and 3.5, respectively.

Take `CCn1c(=O)c2c(nc(Cc3c(F)cccc3F)n2C)n(Cc2cccs2)c1=O`: the Ki in [1] was 135 nM; in [5], 120 nM; in [6], 178 nM. Also, in [2], the Activity turned out to be 20%. Also, the Ratio Ki amounted to 0.9 in experiment [3] and 1.3 in experiment [4].

For the molecule `CCn1c(=O)c2c(nc(Cc3cccs3)n2C)n(Cc2ccccc2)c1=O`, the results for the Ki in [1], in [5] and in [6] were 372 nM, 389 nM and 759 nM, respectively. In experiment [2], the Activity was 6%. Further, the Ratio Ki was found to be 1.1 in experiment [3] and 2.1 in experiment [4].

For `CCn1c(=O)c2c(nc(Cc3ccco3)n2C)n(Cc2cccs2)c1=O`, the figures for the Ki in [1], in experiment [5] and in experiment [6] were 26.9 nM, 100 nM and 219 nM, respectively. Besides, in experiment [2], the Activity amounted to 22%. In addition, the Ratio Ki in experiment [3] turned out to be 3.7; in [4], 8.1.

In the case of `CCCn1c(=O)c2[nH]c(-c3ccccc3)nc2n(CC[S+]([O-])CC)c1=O` (centres undefined), the Activity in experiment [7] is 9%. Besides, the Ki in experiment [8] was 245 nM; in experiment [1], 589 nM; in experiment [5], 195 nM. Moreover, the Ratio Ki in experiment [9] turned out to be 0.4.

`CCSCCn1c(=O)n(CC)c(=O)c2[nH]c(-c3ccccc3)nc21`: the Activity in experiment [7] was 12%. The Ki is 407 nM in experiment [8], 479 nM in experiment [1] and 148 nM in experiment [5]. For the same molecule, the Ratio Ki in experiment [3] is 0.3; in [9], 0.9.

For `CCn1c(=O)c2[nH]c(Cc3cccs3)nc2n(Cc2cccs2)c1=O`, the Ki in [8] is 813 nM; in experiment [1], 138 nM; in experiment [5], 676 nM; in [6], 3980 nM. For the same molecule, the Ratio Ki in experiment [3] came to 4.9; in experiment [4] it was 28.9; in experiment [9], 5.9.

On to `CCCn1c(=O)c2[nH]c(-c3ccccc3)nc2n(CCSCC)c1=O`, for which the Ki is 117 nM in experiment [8], 191 nM in [1], 93.3 nM in experiment [5] and 1450 nM in experiment [6]. Moreover, the Ratio Ki worked out at 0.5 in [3], 7.6 in experiment [4] and 0.6 in experiment [9].
